Test results as given in ChEMBL document CHEMBL4177768, “Synthesis and Biological Evaluation of Derivatives of Indoline as Highly Potent Antioxidant and Anti-inflammatory Agents” (J Med Chem, 2018).
Activity calls are given as the source filed them. The rule behind the calls is not given here.

Legend:
RAW264.7 [1] = test: Cytoprotective activity against H2O2-induced oxidative stress in mouse RAW264.7 cells assessed as decrease in caspase-3 activity at 1 pM incubated for 4 hrs prior to H2O2 addition measured after 90 mins by caspase-GloR reagent-based luminescence assay relative to control; format: functional
Procedure, shortened: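 RAW 264.7 macrophages were pretreated with compound (1 pM or 1 nM) 4 h before H2O2 100 µM. Medium was replaced with fresh DMEM after 90 min and plates were incubated overnight. Caspase-Glo 3/7 reagent was added and luminescence read after 30 min at room temperature. Mean ± SD, 4-6 replicates.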

RAW264.7 [2] = test: Antiinflammatory activity in mouse RAW264.7 cells assessed as reduction in LPS-induced TNF-alpha production at 1 nM incubated for 2 hrs prior to LPS challenge measured after 8 hrs by ELISA; format: functional
Procedure, shortened: (§1)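 RAW 264.7 macrophages were plated at 1×10^5 per well, grown overnight and washed with PBS. Compounds in water (final 1 pM-100 nM, medium with 2% FCS) were added 2 h at 37 °C before E. coli 0111:B4 LPS, 2.5 µg/mL. TNF-α was sampled at 8 h; IL-6 and nitrite (Griess) at 24 h. ELISA was used for cytokines. Values are % of the LPS + medium value in each experiment. Budesonide was the reference. 2-3 experiments, 6 wells per concentration.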

RAW264.7 [3] = test: Antiinflammatory activity in mouse RAW264.7 cells assessed as reduction in LPS-induced nitric oxide production at 1 pM to 100 nM incubated for 2 hrs prior to LPS challenge measured after 24 hrs by Griess assay; format: functional, cell-based; procedure, shortened: as §1
RAW264.7 [4] = test: Antiinflammatory activity in mouse RAW264.7 cells assessed as reduction in LPS-induced TNF-alpha production at 1 pM to 100 nM incubated for 2 hrs prior to LPS challenge measured after 8 hrs by ELISA; format: functional, cell-based; procedure, shortened: as §1
RAW264.7 [5] = test: Antiinflammatory activity in mouse RAW264.7 cells assessed as reduction in LPS-induced IL-6 production at 1 nM incubated for 2 hrs prior to LPS challenge measured after 24 hrs by ELISA; format: functional; procedure, shortened: as §1
RAW264.7 [6] = test: Antiinflammatory activity in mouse RAW264.7 cells assessed as reduction in LPS-induced TNF-alpha production at 100 pM incubated for 2 hrs prior to LPS challenge measured after 8 hrs by ELISA; format: functional; procedure, shortened: as §1
RAW264.7 [7] = test: Antiinflammatory activity in mouse RAW264.7 cells assessed as reduction in LPS-induced nitric oxide production at 1 nM incubated for 2 hrs prior to LPS challenge measured after 24 hrs by Griess assay; format: functional; procedure, shortened: as §1
RAW264.7 [8] = test: Antiinflammatory activity in mouse RAW264.7 cells assessed as reduction in LPS-induced IL-6 production at 100 pM incubated for 2 hrs prior to LPS challenge measured after 24 hrs by ELISA; format: functional; procedure, shortened: as §1
RAW264.7 [9] = test: Antiinflammatory activity in mouse RAW264.7 cells assessed as reduction in LPS-induced nitric oxide production at 100 pM incubated for 2 hrs prior to LPS challenge measured after 24 hrs by Griess assay; format: functional; procedure, shortened: as §1
RAW264.7 [10] = test: Cytoprotective activity against H2O2-induced oxidative stress in mouse RAW264.7 cells assessed as decrease in LDH release at 1 pM incubated for 2 hrs prior to H2O2 addition by colorimetric assay relative to control; format: functional; parameters: scale not given: the % may be the effect or the level left
Procedure, shortened: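 RAW 264.7 cells were seeded and pretreated with compound before H2O2 100 µM, in serum-free medium. Collected medium was centrifuged and incubated with reaction mix 30 min at room temperature. LDH was measured as NADH formation by colorimetric read at 490 nm. n = 8-10 replicates per concentration.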

RAW264.7 [11] = test: Cytoprotective activity against H2O2-induced oxidative stress in mouse RAW264.7 cells assessed as cell viability at 1 nM incubated for 2 hrs prior to H2O2 addition measured after 24 hrs by MTT assay (reference value: 68 to 72.8%); format: functional; conditions: read-out: Activity
RAW264.7 [12] = test: Cytoprotective activity against H2O2-induced oxidative stress in mouse RAW264.7 cells assessed as decrease in LDH release at 1 pM incubated for 2 hrs prior to H2O2 addition by colorimetric assay relative to control; parameters: scale not given: the % may be the effect or the level left
RAW264.7 [13] = test: Cytoprotective activity against H2O2-induced oxidative stress in mouse RAW264.7 cells assessed as increase in cell viability at 1 pM incubated for 2 hrs prior to H2O2 addition measured after 24 hrs by MTT assay; format: functional, cell-based
Procedure, shortened: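 RAW 264.7 macrophages cultured in DMEM with 10% FCS, seeded at 1 x 10^4 cells/mL. Pretreated 2 h with compound (1 pM to 100 nM) before H2O2 at 100 μM. Viability read by MTT (0.5 mg/mL final, 1 h, 37 °C, DMSO lysis, OD 570 nm) relative to vehicle. 2-3 experiments, at least 6 wells per concentration; mean ± SEM.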

Mus musculus [14] = test: Acute toxicity in Balb/C mouse assessed as change in activity at 100 umol/kg, sc measured over 72 hrs; format: organism-based; conditions: in vivo
Procedure, shortened: (§2)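 Male Balb/C mice, 24-28 g, groups of 3; single sc injection of compound at 100 μmoles/kg or saline (1 mL/100 g). Food and water intake, body weight and general activity monitored over 72 h against saline-injected animals.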

Mus musculus [15] = test: Antiinflammatory activity in Balb/C mouse assessed as reduction in LPS-induced IL6 production in liver at 0.1 to 10 umol/kg, sc administered LPS 15 mins post compound treatment measured after 4 hrs by ELISA; format: functional, organism-based
Mus musculus [16] = test: Antiinflammatory activity in Balb/C mouse assessed as reduction in LPS-induced IL6 production in brain at 0.1 to 10 umol/kg, sc administered LPS 15 mins post compound treatment measured after 4 hrs by ELISA; format: functional, organism-based
Mus musculus [17] = test: Acute toxicity in Balb/C mouse assessed as change in food intake at 100 umol/kg, sc measured over 72 hrs; format: organism-based; conditions: in vivo; procedure, shortened: as §2
Mus musculus [18] = test: Acute toxicity in Balb/C mouse assessed as change in water intake at 100 umol/kg, sc measured over 72 hrs; format: organism-based; conditions: in vivo; procedure, shortened: as §2
Mus musculus [19] = test: Acute toxicity in Balb/C mouse assessed as change in body weight at 100 umol/kg, sc measured over 72 hrs; format: organism-based; conditions: in vivo; procedure, shortened: as §2
Mus musculus [20] = test: Antiinflammatory activity in Balb/C mouse assessed as reduction in LPS-induced IL6 production in spleen at 0.1 to 10 umol/kg, sc administered LPS 15 mins post compound treatment measured after 4 hrs by ELISA; format: functional, organism-based
Procedure, shortened: (§3)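 Male Balb/C mice, 7-8 weeks old, given compound sc (0.1, 1 or 10 µmoles/kg) or saline. LPS 10 mg/kg was given ip 15 min later, and mice were killed 4 h after that. Spleens were homogenized in PBS with protease inhibitor and centrifuged at 14,000 g, 4 °C. Cytokines in plasma and tissue supernatants were measured by ELISA, with protein by BCA. Dexamethasone 5.6 µmoles/kg was the reference. n = 8-10 mice per treatment.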

Mus musculus [21] = test: Antiinflammatory activity in Balb/C mouse assessed as reduction in LPS-induced TNF-alpha production in plasma at 0.1 to 10 umol/kg, sc administered LPS 15 mins post compound treatment measured after 4 hrs by ELISA; format: functional, organism-based; procedure, shortened: as §3
Mus musculus [22] = test: Antiinflammatory activity in Balb/C mouse assessed as reduction in LPS-induced IL6 production in plasma at 0.1 to 10 umol/kg, sc administered LPS 15 mins post compound treatment measured after 4 hrs by ELISA; format: functional, organism-based; procedure, shortened: as §3
Mus musculus [23] = test: Antiinflammatory activity in Balb/C mouse assessed as reduction in LPS-induced TNF-alpha production in spleen at 0.1 to 10 umol/kg, sc administered LPS 15 mins post compound treatment measured after 4 hrs by ELISA; format: functional, organism-based; procedure, shortened: as §3
RAW264.7 [24] = test: Cytoprotective activity against H2O2-induced oxidative stress in mouse RAW264.7 cells assessed as cell viability at 1 pM incubated for 2 hrs prior to H2O2 addition measured after 24 hrs by MTT assay (reference value: 68 to 72.8%); format: functional; conditions: read-out: Activity
[25] = Cytotoxicity against mouse RAW264.7 cells assessed as cell viability at 10^-8 M after 24 hrs by MTT assay relative to control; format: cell-based; conditions: read-out: Activity
Procedure, shortened: (§4)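 RAW 264.7 cells, seeded at 1×10^4 cells/mL and incubated 24 h, were exposed to compound from 1 pM to 100 nM. Viability was read by MTT (final 0.5 mg/mL, 1 h at 37 °C), with formazan dissolved in DMSO and OD at 570 nm. Results are compared with medium-only cells.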

[26] = Cytotoxicity against mouse RAW264.7 cells assessed as cell viability at 10^-7 M after 24 hrs by MTT assay relative to control; format: cell-based; conditions: read-out: Activity; procedure, shortened: as §4
[27] = Cytotoxicity against mouse RAW264.7 cells assessed as cell viability at 10^-9 M after 24 hrs by MTT assay relative to control; format: cell-based; conditions: read-out: Activity; procedure, shortened: as §4
[28] = Cytotoxicity against mouse RAW264.7 cells assessed as cell viability at 10^-11 M after 24 hrs by MTT assay relative to control; format: cell-based; conditions: read-out: Activity; procedure, shortened: as §4
[29] = Cytotoxicity against mouse RAW264.7 cells assessed as cell viability at 10^-10 M after 24 hrs by MTT assay relative to control; format: cell-based; conditions: read-out: Activity; procedure, shortened: as §4
[30] = Cytotoxicity against mouse RAW264.7 cells assessed as cell viability at 10^-12 M after 24 hrs by MTT assay relative to control; format: cell-based; conditions: read-out: Activity; procedure, shortened: as §4

For Cl.NCCCN1CCc2ccccc21, the Activity (RAW264.7 [1]) was “inactive”, the Activity (RAW264.7 [2]) was “Active” and the Activity (RAW264.7 [3]) was “Active”. For the same molecule, the Activity (RAW264.7 [4]) was “Active”, the Activity (RAW264.7 [5]) was “Active” and the Activity (RAW264.7 [6]) was “Active”. The Activity (RAW264.7 [7]) was “Active”, the Activity (RAW264.7 [8]) was “Active” and the Activity (RAW264.7 [9]) was “Active”. It also gave an Activity (RAW264.7 [10]) of 16%, a viability at 0.001 µM (RAW264.7 [11]) of 91.9% and an Activity (RAW264.7 [12]) of 16%.
With O=c1c(O)c(-c2ccc(O)c(O)c2)oc2cc(O)cc(O)c12 the Activity (RAW264.7 [13]) was “Active”.
For CC(C)NCCCN1CCc2ccccc21.Cl.Cl, the Activity (Mus musculus [14]) was “Non-Toxic”, the Activity (RAW264.7 [1]) was 60% and the Activity (Mus musculus [15]) was “Dose-dependent effect”. For the same molecule, the Activity (Mus musculus [16]) was “Dose-dependent effect”, the Activity (Mus musculus [17]) was “Non-Toxic” and the Activity (Mus musculus [18]) was “Non-Toxic”. The Activity (Mus musculus [19]) was “Non-Toxic”, the Activity (Mus musculus [20]) was “Dose-dependent effect” and the Activity (RAW264.7 [2]) was 50%. For the same molecule, the Activity (RAW264.7 [3]) was “Dose-dependent effect”, the Activity (RAW264.7 [4]) was “Dose-dependent effect” and the Activity (Mus musculus [21]) was “Dose-dependent effect”. For the same molecule, the Activity (Mus musculus [22]) was “Dose-dependent effect”, the Activity (Mus musculus [23]) was “Dose-dependent effect” and the Activity (RAW264.7 [5]) was 50%. The Activity (RAW264.7 [7]) was 50%, the Activity (RAW264.7 [10]) was 16% and the viability at 1 pM (RAW264.7 [24]) was 98.5%. It also gave a viability at 24 h, 0.01 µM [25] of 90.9%, a viability at 24 h, 0.1 µM [26] of 91.9% and a viability at 24 h, 0.001 µM [27] of 92.1%. The viability at 24 h, 1e-05 µM [28] was 102%, the viability at 24 h, 0.0001 µM [29] was 99.2% and the viability at 24 h, 1e-06 µM [30] was 93.3%. The Activity (RAW264.7 [12]) was 16%.
